# Published values from different studies.
# Lines come from different studies, so protocols differ.
SMILES,target or system,assay,test system,conditions,measurement,result
CCCCCNC[C@H](O)c1cc(Cl)cc2c1-c1ccc(Cl)cc1C2,HepG2,cell growth or viability,,48 h,CC50,6.3 µM
C=CS(=O)(=O)c1ccc(Nc2nc(OCC3CCCCC3)c3nc[nH]c3n2)cc1,,,"male BALB/c mouse, plasma","intraperitoneal, 20 mg/kg, single dose",MRT(0-t),2.26 h
CC[S+]([O-])c1nc(-c2cccc(OCc3ccccc3)c2)cc(C(F)(F)F)n1 (centres unmarked),HEK-293T,"cell growth or viability, ATP luminescence",,24 h,CC50,20 µM
CCCCCCCCNCC(O)c1cc(Cl)cc2c1-c1ccc(Cl)cc1C2 (racemic),HepG2,cell growth or viability,,48 h,CC50,5.9 µM
CCN1CCN(Cc2ccc(NC(=O)c3ccc(C)c(NC(=O)c4cncc(-c5cccs5)c4)c3)cc2C(F)(F)F)CC1,,,"mouse, plasma","intraperitoneal, 20 mg/kg, single dose",MRT,3.52 h
CCS(=O)(=O)c1nc(C)cc(-c2ccccc2)n1,HEK-293T,"cell growth or viability, ATP luminescence",,24 h,CC50,> 60 µM
CC(=O)O[C@@]12CO[C@@H]1C[C@H](O)[C@@]1(C)C(=O)[C@H](O)C3=C(C)[C@@H](OC(=O)[C@H](O)[C@@H](NC(=O)OC(C)(C)C)c4ccccc4)C[C@@](O)([C@@H](OC(=O)c4ccccc4)[C@H]21)C3(C)C,,,"male Kunming mouse, lung","oral, 20 mg/kg",MRT,1.8 h
CCOc1ccc(N(C)S(=O)(=O)c2cc(Cl)sc2C(=O)Nc2cc(Cl)cc(C(=O)O)c2)cc1OC,,,"male C57BL/6 mouse, brain","intraperitoneal, 10 mg/kg",MRT(0-inf),0.854 h
